Sampled rows, rich in hits. Any-hit rate of the full collection: about 1.7%.
STEP block = STEP (human) phosphatase inhibition. 0.25% of 360,000 active. recombinant STEP, OMFP fluorogenic substrate, fluorescence. inhibition, % at 20 µM. P54829. AID 588621;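 active = inhibition at 20 µM, scaled per plate between control wells, above about 37%, limit read from the data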;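 note: 0% = DMSO with enzyme and substrate and 100% = substrate only without enzyme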
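Material: STEP (striatal-enriched tyrosine phosphatase) enzyme, cell-free; Compound dosing: 20 µM single dose in 1% DMSO; Technique: fluorescence read at 480 nm ex / 540 nm em; Times: reaction 20 min, ambient temperature; Medium: 50 mM Bis-Tris pH 6.0 with 2.5 mM DTT and 0.005% Tween 20; Also added: OMFP at 25 µM.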
SUMO1 PPI mod = alters human SUMO1 binding to SIM partners. SUMO1 binding to a labelled peptide, TR-FRET, 1 h. inhibition, % at 20 µM. 0.33% of 360,000 active. AID 602429; in the data active = inhibition above about 37%
Target sequence (P63165 whole entry, looked up): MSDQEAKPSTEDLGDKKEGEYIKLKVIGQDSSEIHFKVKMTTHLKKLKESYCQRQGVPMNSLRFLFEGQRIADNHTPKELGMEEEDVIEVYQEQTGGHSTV
LMPTP inh = LMPTP (human) inhibition. P24666. recombinant LMPTP-A, OMFP fluorogenic substrate, fluorescence intensity. inhibition, % at 20 µM. 0.22% of 360,000 active. AID 651560;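 active = compounds that cut the enzyme signal by at least half of the control window in the single-dose screen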;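 note: plate controls were DMSO wells with enzyme plus substrate for no effect and substrate without enzyme for full effect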
Target sequence (P24666 whole entry, looked up): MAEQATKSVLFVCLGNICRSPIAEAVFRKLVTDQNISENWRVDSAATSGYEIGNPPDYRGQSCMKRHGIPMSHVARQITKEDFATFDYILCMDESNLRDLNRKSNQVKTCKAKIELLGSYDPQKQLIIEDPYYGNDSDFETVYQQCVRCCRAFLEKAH
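Buffer or medium: Bis-Tris pH 6.0, DTT, detergent; Assay system: LMPTP-A enzyme; Quantity: 0.625 nM enzyme; Detection: endpoint fluorescence intensity; Times: 50 min dark incubation at room temperature; Controls: substrate-only low control, DMSO enzyme-plus-substrate high control; Doses: single 20 µM dose; Read-out: percent inhibition versus substrate-only and uninhibited controls; Reagent: 400 µM OMFP.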
DNMT1 inh = DNMT1 (human) enzyme inhibition | inhibition (reported as % activation of signal), % at 10 µM | DNMT1 molecular beacon, Hinp1I cleavage, fluorescence | 0.83% of 360,000 active; in the data active = inhibition above about 50%
Scp1 inh = inhibitors of human Scp-1 phosphatase | Q9GZU7 | Recombinant Scp1, phosphopeptide, malachite green phosphate absorbance | inhibition, % at 20 µM | 0.88% of 340,000 active | AID 493091;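 active = inhibition above about 50% at 20 µM, limit read from the data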;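 note: plate controls were DMSO wells with enzyme for no effect and wells lacking enzyme for full effect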
Target sequence (Q9GZU7 76-261 limits assumed): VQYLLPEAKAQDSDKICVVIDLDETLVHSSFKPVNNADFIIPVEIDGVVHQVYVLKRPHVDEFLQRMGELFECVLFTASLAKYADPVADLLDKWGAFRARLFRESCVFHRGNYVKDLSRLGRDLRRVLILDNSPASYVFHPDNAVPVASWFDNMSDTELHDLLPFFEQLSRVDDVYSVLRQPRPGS
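Test system: SCP-1 catalytic domain; Buffer or medium: Acidic Tris acetate buffer with magnesium and detergent; Also added: Phosphorylated 17-residue peptide substrate; Compound: single 20 µM dose, 1% DMSO; Schedule: enzyme reaction 45 min at room temperature, colour 5 min, stabilisation 30 min; Signal: Phosphate-binding colour reagent, absorbance read at 630 nm.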
Numbers without * were called inactive.

Results for COc1ccc(/C=N/Nc2cc(C)nc3ccccc23)cc1 ?
STEP block: 4; SUMO1 PPI mod: -54; LMPTP inh: 62*; DNMT1 inh: 27; Scp1 inh: 3

How did CCc1ccc(C(=O)COC(=O)C2=NN(c3ccccc3)C(=O)CC2)cc1 do in these assays?
STEP block: -1; SUMO1 PPI mod: -3; LMPTP inh: 1; DNMT1 inh: -1; Scp1 inh: -5

Results for Cn1c(=O)c2c(-c3ccccc3)n(-c3ccc(N)cc3)cc2n(C)c1=O ?
STEP block: 3; SUMO1 PPI mod: 42*; LMPTP inh: 13; DNMT1 inh: 40

What do the screens show for `C#CCn1c(=O)cc(C)c2ccccc21`?
STEP block: -2; SUMO1 PPI mod: 3; LMPTP inh: 0; DNMT1 inh: 0; Scp1 inh: -6

What do the screens show for `CN(Cc1c(C(=O)N/N=C/c2ccc(O)cc2)nnn1-c1nonc1N)c1ccccc1`?
STEP block: 1; SUMO1 PPI mod: 0; LMPTP inh: 0; DNMT1 inh: -3; Scp1 inh: 1

How did Cc1ccc(OCc2nnc(SCC(N)=O)n2N)cc1 do in these assays?
STEP block: -3; SUMO1 PPI mod: 44*; LMPTP inh: -1; DNMT1 inh: -1; Scp1 inh: -4

Results for O=C(NCCS(=O)(=O)N1CCN(c2cccc(Cl)c2)CC1)c1ccco1 ?
STEP block: 0; SUMO1 PPI mod: 2; LMPTP inh: 0; DNMT1 inh: 0; Scp1 inh: -5

What do the screens show for `CC1(C(=O)NC2CCCC2)CCC(=O)N1C1CCN(Cc2ccccc2)CC1` (centres undefined)?
STEP block: 2; SUMO1 PPI mod: 1; LMPTP inh: -1; DNMT1 inh: 2

How did COc1cc(CNC(=O)c2cc(-c3ccc(F)cc3C)n[nH]2)cc(OC)c1 do in these assays?
STEP block: -3; SUMO1 PPI mod: 3; LMPTP inh: 0; DNMT1 inh: -4

Results for CN[C@H]1C[C@H]2c3cc(-c4ccccc4)ccc3CCN2C(=O)[C@H]1[C@H](C)O ?
STEP block: -2; SUMO1 PPI mod: 3; LMPTP inh: -1; DNMT1 inh: -6

Results for CC(C)c1ccc(NC2CCCN(C(=O)CCc3cn[nH]c3)C2)cc1 (centres undefined) ?
STEP block: 2; SUMO1 PPI mod: 6; LMPTP inh: 0; DNMT1 inh: 3; Scp1 inh: -7

Results for Cc1ccc(-c2nc3c(Cl)cc(Cl)cc3c(=O)n2O)cc1 ?
STEP block: 2; SUMO1 PPI mod: -1; LMPTP inh: 0; DNMT1 inh: 2; Scp1 inh: -17

Results for Cc1ccc(C(=O)ONc2ccc(N=NC(=O)c3ccccc3O)cc2)cc1 ?
STEP block: 77*; SUMO1 PPI mod: -1; LMPTP inh: 78*; DNMT1 inh: 30; Scp1 inh: 110*

How did N#CC(C#N)=C1NC(N)=C(C#N)C(c2ccccc2)=C1C#N do in these assays?
STEP block: 2; SUMO1 PPI mod: 41*; LMPTP inh: 3; DNMT1 inh: -3

How did COC(=O)CCNC(=O)c1ccc2nc(Cc3ccc(OC)cc3)oc2c1 do in these assays?
STEP block: 3; SUMO1 PPI mod: 1; LMPTP inh: -1; DNMT1 inh: -4; Scp1 inh: -4

Results for CCC(C)C(=O)OCC1(c2ccc(C)cc2OC(=O)C(C)C)CO1 (centres undefined) ?
STEP block: 0; SUMO1 PPI mod: 3; LMPTP inh: -1; DNMT1 inh: 12; Scp1 inh: 53*

How did NS(=O)(=O)c1cccc(NC(=O)COC(=O)CSCc2ccccc2)c1 do in these assays?
STEP block: -2; SUMO1 PPI mod: -1; LMPTP inh: -1; DNMT1 inh: 0; Scp1 inh: 0

What do the screens show for `CC[n+]1cc(-c2ccccc2)nc(N2CCOCC2)n1`?
STEP block: -2; SUMO1 PPI mod: -25; LMPTP inh: -1; DNMT1 inh: 6; Scp1 inh: 99*

What do the screens show for `COCC(=O)N1C[C@H](C)[C@H](OC)CN(C)C(=O)c2cc(NC(=O)Nc3cccc(F)c3)ccc2OC[C@@H]1C`?
SUMO1 PPI mod: 3; LMPTP inh: 1

How did Cc1cc(OCC(=O)Nc2cccnc2)c2c(C)c(C)c(=O)oc2c1 do in these assays?
STEP block: 4; SUMO1 PPI mod: 76*; LMPTP inh: 2; DNMT1 inh: 5; Scp1 inh: 2

How did O=C(Sc1n[nH]c(=O)[nH]c1=O)c1ccccc1 do in these assays?
STEP block: -4; SUMO1 PPI mod: -6; LMPTP inh: -1; DNMT1 inh: 1; Scp1 inh: 13

What do the screens show for `COc1ccc(-c2csc(NC(=S)NC(=O)c3cccs3)n2)cc1Br`?
STEP block: -1; SUMO1 PPI mod: -1; LMPTP inh: 2; DNMT1 inh: -3; Scp1 inh: -13

How did CCCn1c(N)c(N(CCOC)C(=O)c2cc(-c3ccco3)nc3ccccc23)c(=O)[nH]c1=O do in these assays?
STEP block: 2; SUMO1 PPI mod: -5; LMPTP inh: 2; DNMT1 inh: 11; Scp1 inh: 20

How did COc1ccc(C(=O)Nc2nc3cc4c(cc3s2)OCCO4)c(OC)c1 do in these assays?
STEP block: 0; SUMO1 PPI mod: 47*; LMPTP inh: 4; DNMT1 inh: -12; Scp1 inh: 2

Results for Cn1c(SCC(=O)Nc2ccccc2)nnc1-c1ccc(NC(=O)CCc2ccccc2)cc1 ?
STEP block: -1; SUMO1 PPI mod: 1; LMPTP inh: -1; DNMT1 inh: 3; Scp1 inh: 0

What do the screens show for `COC(=O)[C@@]12C[C@@H](CC(=O)N3CCN(C(=O)C4CC4)CC3)C(=O)N(CCc3ccc(OC)c(OC)c3)C1=CCC(C)(C)C2`?
SUMO1 PPI mod: 4; LMPTP inh: 0

Results for O=C1C=CC(=O)c2c(O)c(N3CCN(CCOCCO)CC3)c(Br)c(O)c21 ?
STEP block: 86*; SUMO1 PPI mod: 109*; LMPTP inh: 77*; DNMT1 inh: 98*; Scp1 inh: 70*

How did CC(=O)Oc1c(I)cc(I)cc1C(=O)Nc1ccc(Cl)cc1 do in these assays?
STEP block: 7; SUMO1 PPI mod: 0; LMPTP inh: 5; DNMT1 inh: 4; Scp1 inh: -7

Results for COC(=O)[C@@]12C[C@@H](CC(=O)NCC34CC5CC(CC(C5)C3)C4)C(=O)N(Cc3ccco3)C1=CCC(C)(C)C2 ?
SUMO1 PPI mod: 7; LMPTP inh: 4

Results for N#Cc1cn(-c2ccccc2)nc1-c1ccccc1 ?
STEP block: -1; SUMO1 PPI mod: 45*; LMPTP inh: 1; DNMT1 inh: 4; Scp1 inh: 20

Results for Cc1cc(NCCCCCCCNc2cc(C)nc3cc([N+](=O)[O-])ccc23)c2ccc([N+](=O)[O-])cc2n1 ?
STEP block: 18; SUMO1 PPI mod: 129*; LMPTP inh: 91*; DNMT1 inh: 40; Scp1 inh: 32

Results for Cc1cc(S(=O)(=O)N2CCOCC2)ccc1OCC(=O)Nc1ccc(F)c(Cl)c1 ?
STEP block: -2; SUMO1 PPI mod: -6; LMPTP inh: 1; DNMT1 inh: -4; Scp1 inh: -2
